A selection: hits, their analogues and other compounds. The true share with any hit is near 4.6%.
DSG3 Ab inh: human desmoglein-3 autoantibody binding inhibition. P32926. DSG3-coupled beads, scFv-anti-DSG3-GFP binding, flow cytometry; active compounds read low. binding (percent of control), % at 10 µM. 310,000 tested, 0.48% active. AID 588358;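 active means binding more than 3 SD below its plate's average and above zero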;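 further: hits lower antibody fragment binding to DSG3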
Target sequence (P32926 whole entry, looked up, the tested form may be a part): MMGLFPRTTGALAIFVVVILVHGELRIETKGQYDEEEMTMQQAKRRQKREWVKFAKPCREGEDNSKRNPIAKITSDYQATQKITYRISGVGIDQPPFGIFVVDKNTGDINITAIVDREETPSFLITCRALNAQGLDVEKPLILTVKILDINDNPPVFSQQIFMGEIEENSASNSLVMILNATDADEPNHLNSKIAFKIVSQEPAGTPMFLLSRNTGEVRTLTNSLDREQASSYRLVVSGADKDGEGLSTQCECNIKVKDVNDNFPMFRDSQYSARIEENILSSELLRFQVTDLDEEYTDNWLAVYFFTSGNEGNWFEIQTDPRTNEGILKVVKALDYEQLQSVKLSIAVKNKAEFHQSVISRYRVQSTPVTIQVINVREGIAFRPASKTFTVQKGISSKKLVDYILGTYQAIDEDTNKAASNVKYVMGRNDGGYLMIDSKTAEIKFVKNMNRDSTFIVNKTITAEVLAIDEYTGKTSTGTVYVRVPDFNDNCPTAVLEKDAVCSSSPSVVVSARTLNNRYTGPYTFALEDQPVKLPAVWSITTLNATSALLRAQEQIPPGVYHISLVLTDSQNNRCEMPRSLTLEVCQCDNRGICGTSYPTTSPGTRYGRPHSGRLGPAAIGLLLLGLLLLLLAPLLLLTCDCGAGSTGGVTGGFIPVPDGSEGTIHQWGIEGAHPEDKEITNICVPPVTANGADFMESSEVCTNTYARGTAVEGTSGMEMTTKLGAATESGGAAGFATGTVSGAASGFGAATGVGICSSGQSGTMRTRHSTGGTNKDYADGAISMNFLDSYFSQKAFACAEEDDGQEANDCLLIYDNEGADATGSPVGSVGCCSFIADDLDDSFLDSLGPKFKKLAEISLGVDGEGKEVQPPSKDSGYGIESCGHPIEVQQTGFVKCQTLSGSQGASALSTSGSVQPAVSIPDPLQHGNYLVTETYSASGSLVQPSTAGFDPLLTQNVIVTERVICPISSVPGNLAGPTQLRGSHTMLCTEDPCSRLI
NALP3 yeast inh: NALP3 inhibition in yeast; Yeast reconstituted NLRP3/ASC/caspase-1, beta-gal luminescence, 24 h; inhibition, % at 10 µM; 330,000 tested, 0.39% active; AID 2825;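 active means inhibition of 50% or more; inactive means inhibition below 50%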;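 further: plate controls were induced DMSO wells for no effect and uninduced yeast grown without galactose for full effect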
PolyA inhibitor: inhibitors of polyadenylation in S. cerevisiae; activity score, % at 12 µM; 300,000 tested, 0.02% active; S. cerevisiae SKY197-pL101 polyadenylation reporter, beta-gal luminescence; efflux-impaired pdr1/pdr3 knockout yeast; score 100 = 6 SD above DMSO;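 active means lowest replicate activity score at least 50, where 100 means six control SD above control mean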;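 further: yeast exposed to compound for 9 h at 30 °C; higher score means more reporter readthrough which indicates perturbed polyadenylation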
Arr AP2 block: blocks beta-arrestin peptide binding to AP2 adaptin | inhibition, % at 10 µM | FITC-arrestin peptide / GST-AP2 beads, flow cytometry; AP2 beta2 appendage carries R879A mutation | 340,000 tested, 0.31% active | AID 504490;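 active means inhibition above a set limit, near 3 SD of compounds lacking own fluorescence, cut at about 54% in these data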;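 further: plate controls were DMSO wells for no effect and 5 µM unlabelled arrestin peptide for full effect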
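Material – GST-tagged AP2 beta2-adaptin appendage (R879A) on 4 µm glutathione beads · Probe or stimulus – fluorescein-tagged arrestin peptide at 50 nM final · Timing – 12 min plus 1 h, RT · Detection – bead flow cytometry, FITC channel · Read-out basis – inhibition as reduced fluorescein signal on beads, percent · Medium – PBS plus Tween 20 (0.05%) and BSA (0.1%)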
ALR inh: inhibitors of human sulfhydryl oxidase ALR | inhibition, % (concentration not given with the values) | purified ALR, DTT oxidation, H2O2 HRP-luminol luminescence | P55789 | 290,000 tested, 3.8% active;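 active means mean replicate inhibition above about 79%, with every replicate also reaching it, limit read from the data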
NALP1 yeast inh: NALP1 inhibition. S. cerevisiae NALP1/ASC/caspase-1 growth, X-gal OD620, 72 h. 280,000 tested, 0.61% active. inhibition, % at 10 µM; in the data active means inhibition mostly above about 24%, no sharp cut-off; inactive means mostly below about 32%
NALP3 confirm: NALP3 inhibition confirmation in yeast; yeast expressing human NALP3, luminescence; inhibition, % at 10 µM; AID 435006; shares compounds with NALP3 yeast inh; 1,300 tested, 81% active; in the data active means inhibition above about 48%
Casp1-ASC yeast: counter-screen for NALP3 inhibitors: yeast caspase-1-ASC; 1,000 tested, 66% active; yeast expressing Caspase-1-ASC, luminescence counter screen; inhibition, % at 10 µM; shares compounds with NALP3 yeast inh
NALP3 yeast rt: retest-confirmed inhibitor of NALP3 in yeast | shares compounds with NALP3 yeast inh | yeast expressing human NALP3, luminescence read-out | inhibition, % at 10 µM | 1,000 tested, 53% active
Active calls of the source: *; . = not tested or not shown. Unless noted, no stated cut-off is given here; in the data, active means inhibition above about 50%; inactive means the rest.

SMILES	DSG3 Ab inh	NALP3 yeast inh	PolyA inhibitor	Arr AP2 block	ALR inh	NALP1 yeast inh	NALP3 confirm	others
CCn1nc(-c2ccccc2)nc2c(=O)n(C)c(=O)nc1-2	97.0	61.5*	-12.6	25.9	-71.1	41.5*	85.8*	Casp1-ASC yeast=93.9*;NALP3 yeast rt=87.5*
C=C(C)[C@@H]1[C@H]2OC(=O)[C@H]1[C@]1(O)C[C@H]3O[C@]34C(=O)O[C@H]2[C@]14C	98.0	.	.	9.2	.	.	.
CC12CCC3C(CC=C4CC(O)CCC43C)C1C/C(=C\N1CCCC1)C2=O (stereo not given)	.	59.4*	-6.2	.	.	26.6	42.6
C[C@]12CCC(=O)C=C1C=CC1C2CC[C@]2(C)C(=O)CCC12 (stereo not given in full)	93.8	50.0*	.	1.7	2.5	.	57.2*
N[C@@H]1CCCC[C@H]1N.O=C(O)C(=O)O.[Pt]	.	25.4	13.5	.	46.5	.	.
C=C(C)C(Cc1c(OC)ccc(C(=O)/C=C/c2ccc(O)cc2)c1O)OO (stereo not given)	99.5	44.8	.	17.0	.	.	.
Cc1ccc(/C=C2\C(=O)NC(=O)N(CCc3ccc(F)cc3)C2=O)o1	89.5	15.7	11.2	-2.2	6.2	24.9	.
O=C1NC(=O)C(=Cc2ccc(Sc3ccccc3)o2)C(=O)N1	95.6	21.4	-11.3	-10.6	42.6	9.0	.
CC(C)(C)N1CC(C(=O)c2ccccc2)C1c1ccccc1 (stereo not given)	.	.	.	37.8	.	.	.
CC(=O)OC1CCC2(C)C(CC(=O)C3C2CCC2(C)C(OC(C)=O)CCC32)C1 (stereo not given)	86.1	.	.	-3.2	.	.	.
CNC(=O)Oc1cccc2ccccc12	116.2	2.1	-7.1	-22.4	-26.9	-2.7	.
C[C@@H]1CC2C3CC=C4C[C@@H](O)CC[C@]4(C)C3CC[C@]2(C)[C@H]1O (stereo not given in full)	119.8	56.5*	.	7.7	-1.8	.	40.4
CNCC(O)c1cc(OCc2ccccc2)c(OCc2ccccc2)cc1F (stereo not given)	104.7	11.2	-13.8	24.4	-14.4	.	.
C[C@]12CCC3C(CC[C@H]4C[C@@H](O)CC[C@]34C)C1CC[C@@H]2OC(=O)[C@H](N)CCCCN (stereo not given in full)	121.7	66.1*	.	9.3	-2.2	.	57.3*
C[C@]12CCC3C(CC[C@H]4C[C@@H](O)CC[C@]34C)C1C[C@@H](Br)[C@H]2O (stereo not given in full)	.	58.3*	.	.	-4.0	.	50.3*
C[C@]12CC[C@H](N)CC1=CCC1C2CC[C@@]2(C)C1CC[C@@H]2O (stereo not given in full)	104.5	55.9*	.	6.2	1.4	.	56.4*
Oc1ccc(C(=C(Cl)Cl)c2ccc(O)cc2)cc1	.	24.7	28.6	.	86.1*	5.3	.
Nc1c2c(nc3sc4c(c13)CCCC4)CCCC2	91.8	70.8*	-2.8	2.7	.	16.9	81.5*	Casp1-ASC yeast=54.4*;NALP3 yeast rt=57.3*
CC(C)(C)C(=O)O[C@H]1CC[C@@]2(C)C(=CC(=O)C3C2CC[C@]2(C)C(=O)[C@@H](F)CC32)C1 (stereo not given in full)	119.7	25.1	.	8.4	-15.6	.	.
Cc1cc(C)cc(NC(=O)CCNC(=O)N2C[C@H]3C[C@@H](C2)c2cccc(=O)n2C3)c1	102.5	2.9	-22.0	5.5	0.9	6.5	.
Cc1nc2ccccc2c(=O)n1-c1c(Cl)cccc1Cl	99.9	.	.	.	.	.	.
CC1(C)C[C@H]2C=C(C=O)[C@]3(C=O)C[C@]3(C)[C@H]2C1	96.9	84.1*	-14.5	16.3	-2.3	107.7*	63.0*
CN1/C(=C\C=C\C2=[N+](C)c3ccc4ccccc4c3C2(C)C)C(C)(C)c2ccccc21	.	53.5*	.	.	.	56.9*	52.8*
CCOC(=O)C1=Nc2ccccc2/C1=C\c1c(O)n(C)c(=O)n(C)c1=O	108.5	53.0*	20.0	-22.9	97.9*	-4.2	44.8
CC(=O)OCC(=O)[C@H]1CC[C@H]2[C@@H]3CC[C@H]4C[C@H](O)CC[C@]4(C)[C@H]3C(=O)C[C@]12C	103.2	56.1*	.	32.9	-24.8	.	70.7*	Casp1-ASC yeast=52.7*;NALP3 yeast rt=53.4*
SMILES	DSG3 Ab inh	NALP3 yeast inh	PolyA inhibitor	Arr AP2 block	ALR inh	NALP1 yeast inh	NALP3 confirm	others
NC1CC2CCCCC2CC1(O)c1ccccc1 (stereo not given)	104.7	.	.	.	.	.	.
c1ccc2c(c1)CNc1ccccc1O2	105.7	-22.0	-4.5	31.7	-6.4	3.6	.
C[C@]12CCC(=O)C=C1CCC1C2CC[C@@]2(C)C1CC[C@@H]2O (stereo not given in full)	121.1	52.9*	.	-2.5	-2.6	.	60.4*
CC1=C(C)CC2(C(=O)NC(=S)NC2=O)C(C)C1 (stereo not given)	89.5	.	.	-4.3	.	.	.
COC(=O)C1=C(c2ccc3ccccc3c2)C[C@@H]2CC[C@H]1N2C(=O)N1CCCC1	103.5	4.6	.	3.6	18.1	.	.
CC1=NOC2(C)Nc3ncnn3C(c3ccccc3)C12 (stereo not given)	96.0	12.0	6.5	26.1	-6.3	35.6*	.
CCCN(CC1CC1)CC(O)c1ccccc1 (stereo not given)	98.6	3.0	-5.6	11.0	-4.9	15.8	.
Cc1c(CC(=O)N2C[C@H]3C[C@@H](C2)c2cccc(=O)n2C3)c(=O)oc2c(C)c(O)ccc12	100.6	12.3	-9.1	-4.4	89.4*	22.3	.
C[C@]12CC[C@H](O)C[C@@H]1CC[C@@H]1[C@@H]2CC[C@]2(C)C(=O)CC[C@@H]12	114.9	66.8*	-15.0	2.2	-70.6	26.8	61.9*	Casp1-ASC yeast=62.0*;NALP3 yeast rt=41.5
COc1cc2c(cc1OC)CN(c1ccc([N+](=O)[O-])c(C(F)(F)F)c1)CC2	106.6	50.5*	-10.8	0.8	-86.8	49.3	23.2
O=C(c1ccccc1)C(CN1CCCC1)c1ccccc1 (stereo not given)	96.5	.	-5.5	.	97.2*	94.2*	.
C[C@]1(O)CCC2C3CC[C@H]4C[C@@H](OC(=O)CNC(=O)CN)CC[C@]4(C)C3CC[C@@]21C (stereo not given in full)	121.8	56.5*	.	-2.0	-6.5	.	70.8*
O=C(NN=Cc1ccc(N(CCCl)CCCl)cc1)c1cccnc1	104.4	.	.	-5.2	.	.	.
Cc1ncoc1C(=O)NCC1=C(c2ccc3ccccc3c2)C[C@@H]2CC[C@H]1N2Cc1ccco1	110.7	.	.	.	.	.	.
N#CC1=C(N)Oc2c(c(=O)oc3ccccc23)C1c1cccnc1 (stereo not given)	105.0	15.8	10.4	-1.4	23.1	5.1	.
C[C@]12CCC3C(CC[C@H]4C[C@@H](O)CC[C@]34C)[C@H]1C=CC2=O (stereo not given in full)	90.9	55.3*	.	4.3	-3.4	.	60.0*
O=C1NC(=O)C(=Cc2ccc(-c3ccc(F)cc3O)o2)C(=O)N1	102.1	11.1	5.9	18.9	97.7*	13.1	.

Source: PubChem (several laboratories)
